# Laboratory results taken from publication PMC3954597 (Biochemistry, 2014).
# Legend:
# Format in all cases: biochemical
# TCPTP = molecular target: T1, TCPTP (Homo sapiens, UniProt P17706); experiment: PTP assay, TCPTP
# T1 sequence (P17706 1-314): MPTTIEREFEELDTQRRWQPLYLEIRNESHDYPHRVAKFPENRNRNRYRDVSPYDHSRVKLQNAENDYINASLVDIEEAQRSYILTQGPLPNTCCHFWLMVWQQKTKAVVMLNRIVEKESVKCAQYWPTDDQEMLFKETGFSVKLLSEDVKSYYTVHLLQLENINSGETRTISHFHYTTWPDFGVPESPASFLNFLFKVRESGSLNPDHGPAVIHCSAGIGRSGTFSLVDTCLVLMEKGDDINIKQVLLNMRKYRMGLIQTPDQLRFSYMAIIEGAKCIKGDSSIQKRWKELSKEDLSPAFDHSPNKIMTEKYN
# PTP-PEST = molecular target: T2, PTP-PEST (Homo sapiens, UniProt Q05209); experiment: PTP assay with pY peptide substrates, PTP-PEST; conditions: for Km / kcat / kcat/KM x10^6: catalytic domain, 100 mM HEPES pH 7.4, monitored at 282 nm
# T2 sequence (Q05209 5-300): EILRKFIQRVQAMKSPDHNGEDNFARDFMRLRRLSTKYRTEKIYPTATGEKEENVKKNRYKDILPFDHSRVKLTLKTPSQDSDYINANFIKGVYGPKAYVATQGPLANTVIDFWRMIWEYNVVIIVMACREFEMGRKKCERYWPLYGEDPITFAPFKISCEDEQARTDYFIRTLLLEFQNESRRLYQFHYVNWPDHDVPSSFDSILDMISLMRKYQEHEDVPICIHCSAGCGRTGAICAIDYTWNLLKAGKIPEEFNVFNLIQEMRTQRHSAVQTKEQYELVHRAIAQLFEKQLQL
# PTP1B = molecular target: T3, PTP1B (Homo sapiens, UniProt P18031); experiment: PTP assay, wild-type PTP1B; conditions: for kcat/KM x10^6: WT catalytic domain aa 1–321, 100 mM HEPES pH 7.4, monitored at 282 nm
# T3 sequence (P18031 1-321): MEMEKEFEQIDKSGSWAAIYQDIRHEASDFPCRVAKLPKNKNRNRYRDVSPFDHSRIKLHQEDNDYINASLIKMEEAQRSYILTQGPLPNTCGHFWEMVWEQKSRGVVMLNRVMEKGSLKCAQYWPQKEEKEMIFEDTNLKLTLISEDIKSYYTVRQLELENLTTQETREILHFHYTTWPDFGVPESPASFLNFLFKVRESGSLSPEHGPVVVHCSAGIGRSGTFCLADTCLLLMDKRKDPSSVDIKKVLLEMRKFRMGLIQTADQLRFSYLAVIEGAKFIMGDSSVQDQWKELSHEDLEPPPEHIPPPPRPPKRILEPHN
# Procedure, shortened: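 E. coli-expressed catalytic domains were used: wild-type, R24M or R47E PTP1B (aa 1–321), and SHP-1 (aa 205–595). Reactions started with PTP (0.5–20000 nM final) and dephosphorylation was monitored continuously at 282 nm. kcat, KM and kcat/KM came from initial-rate fits (Michaelis–Menten, or V = kcat[E][S]/KM when KM >> [S]) or from fits of progress curves.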
# PTPD1 = molecular target: T4, PTPD1 (Homo sapiens, UniProt Q16825); experiment: PTP assay, PTPD1
# T4 sequence (Q16825 875-1174): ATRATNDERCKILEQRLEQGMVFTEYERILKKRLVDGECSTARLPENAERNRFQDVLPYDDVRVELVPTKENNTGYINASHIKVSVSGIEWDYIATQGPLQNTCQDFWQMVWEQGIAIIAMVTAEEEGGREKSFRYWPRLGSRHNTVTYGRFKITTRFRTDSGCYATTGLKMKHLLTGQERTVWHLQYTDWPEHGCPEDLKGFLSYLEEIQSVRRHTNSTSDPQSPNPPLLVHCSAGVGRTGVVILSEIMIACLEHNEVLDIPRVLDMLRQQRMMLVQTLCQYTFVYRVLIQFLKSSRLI
# Procedure, shortened: (§1)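 His-tagged catalytic domains were made in E. coli: PTPD2 aa 876–1187 and PTPRC aa 620–1236 with N-terminal tags, PTPD1 aa 875–1174 and SHP-2 aa 199–593 with C-terminal tags. Enzyme was added at 0.5–20000 nM final. A282 (Δε 1102 M−1 cm−1) was followed. Constants came from Michaelis–Menten fits of initial rates (<60 s), or from fits of progress curves run to substrate depletion.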
# PTPRC = molecular target: T5, PTPRC (Homo sapiens, UniProt P08575); experiment: PTP assay, PTPRC; conditions: for Km / kcat / kcat/KM x10^6: catalytic domain, 100 mM HEPES pH 7.4, monitored at 282 nm
# T5 sequence (P08575 620-1236): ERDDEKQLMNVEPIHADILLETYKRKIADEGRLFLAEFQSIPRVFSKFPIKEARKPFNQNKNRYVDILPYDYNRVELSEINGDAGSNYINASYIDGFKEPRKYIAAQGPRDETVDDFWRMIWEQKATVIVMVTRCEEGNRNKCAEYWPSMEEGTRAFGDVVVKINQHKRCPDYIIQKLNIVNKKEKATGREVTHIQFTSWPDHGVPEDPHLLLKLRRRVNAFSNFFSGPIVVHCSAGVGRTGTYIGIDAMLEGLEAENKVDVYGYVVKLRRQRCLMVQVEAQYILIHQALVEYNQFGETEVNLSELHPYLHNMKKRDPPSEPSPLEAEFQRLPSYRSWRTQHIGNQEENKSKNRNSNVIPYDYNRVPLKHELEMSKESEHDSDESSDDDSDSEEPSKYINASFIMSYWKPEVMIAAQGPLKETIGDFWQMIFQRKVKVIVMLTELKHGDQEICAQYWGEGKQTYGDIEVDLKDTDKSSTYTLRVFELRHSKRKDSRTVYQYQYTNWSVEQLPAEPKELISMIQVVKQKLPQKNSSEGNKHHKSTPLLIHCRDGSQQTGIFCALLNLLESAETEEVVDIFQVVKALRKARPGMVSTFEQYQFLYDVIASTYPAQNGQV
# Procedure, shortened: as §1
# [1] = catalytic domain, 100 mM HEPES pH 7.4, monitored at 282 nm
# [2] = kcat/KM of neutral peptide over basic Ac-YRKRFpYRYKF-NH2
# [3] = kcat/KM of acidic peptide over basic Ac-YRKRFpYRYKF-NH2
# [4] = kcat/KM of acidic peptide over neutral Ac-SASASpYSASA-NH2
Substance,kcat/KM x10^6 (TCPTP; [1]),Km (PTP-PEST) [µM],kcat (PTP-PEST) [s⁻¹],kcat/KM x10^6 (PTP-PEST),kcat/KM x10^6 (PTP1B),kcat/KM x10^6 (PTPD1; [1]),Km (PTPRC) [µM],kcat (PTPRC) [s⁻¹],kcat/KM x10^6 (PTPRC),also measured
Ac-SASASpYSASA-NH2,1.7 x10^6 M^−1 s^−1,800 ± 10,160 ± 2,0.20 x10^6 M^−1 s^−1,2.3 x10^6 M^−1 s^−1,0.0000038 x10^6 M^−1 s^−1,170 ± 20,340 ± 50,2.0 x10^6 M^−1 s^−1,"Km (TCPTP; [1]): 10 ± 1 µM; kcat (TCPTP; [1]): 17 ± 2 s⁻¹; Neutral/Basic ratio of kcat/KM values (TCPTP; [2]): 53; kcat/KM x 10^7 (PTP1B; WT PTP1B aa 1–321, pH 7.4): 0.23 x 10^7 M^−1 s^−1; Neutral/Basic ratio of kcat/KM values (PTP1B; [2]): 61; Neutral/Basic ratio of kcat/KM values (PTPD1; [2]): 0.7; Neutral/Basic ratio of kcat/KM values (PTPRC; [2]): 41"
Ac-YDEDFpYDYEF-NH2,–,2.2 ± 0.5,470 ± 10,220 x10^6 M^−1 s^−1,55 x10^6 M^−1 s^−1,0.0012 x10^6 M^−1 s^−1,7 ± 0.9,300 ± 20,43 x10^6 M^−1 s^−1,Acidic/Basic ratio of kcat/KM values (PTP-PEST; [3]): 150000; Acidic/Neutral ratio of kcat/KM values (PTP-PEST; [4]): 1100; Acidic/Basic ratio of kcat/KM values (PTP1B; [3]): 1500; Acidic/Neutral ratio of kcat/KM values (PTP1B; [4]): 24; Km (PTPD1; [1]): 26 ± 5 µM; kcat (PTPD1; [1]): 0.032 ± 0.005 s⁻¹; Acidic/Basic ratio of kcat/KM values (PTPD1; [3]): 220; Acidic/Neutral ratio of kcat/KM values (PTPD1; [4]): 330; Acidic/Basic ratio of kcat/KM values (PTPRC; [3]): 880; Acidic/Neutral ratio of kcat/KM values (PTPRC; [4]): 22
Ac-YRKRFpYRYKF-NH2,0.032 x10^6 M^−1 s^−1,–,–,0.0015 x10^6 M^−1 s^−1,0.037 x10^6 M^−1 s^−1,0.0000057 x10^6 M^−1 s^−1,–,–,0.049 x10^6 M^−1 s^−1,–
